Source: PubChem BioAssay (Johns Hopkins Ion Channel Center)
hERG rescue: hERG rescue from dofetilide block, primary screen, cell-based, CHO-hERG, FluxOR thallium flux, dofetilide IC70. Voltage-gated inwardly rectifying potassium channel KCNH2 (Homo sapiens), Q12809. dofetilide IC70 present. activation (rescue from dofetilide block), less the hit threshold, % at 10 µM. hit rate 0.51% among 310,000;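 active = activation above the mean of controls blocked by dofetilide plus 5 SD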;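 also: thallium influx through hERG after potassium depolarization seen as dye fluorescence rise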
KCNQ1 act: potentiators or activators of KCNQ1 channel, primary screen, cell-based, thallium flux, high-throughput; Potassium voltage-gated channel subfamily KQT member 1 (Homo sapiens), P51787; CHO-K1 KCNQ1, thallium flux FluxOR fluorescence; hits give high values; B-score at 10 µM; hit rate 0.35% among 310,000; AID 2648, 2010;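 active = fluorescence ratio B-score, a plate-corrected score, at least three library SD, with initial intensity B-score within 5 SD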
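Doses: Single concentration per compound, DMSO matched to controls | Test system: KCNQ1-transfected CHO-K1 cells | Timing: 90 min dye loading and 20 min compound exposure, both at room temperature | Measured by: Kinetic FluxOR thallium fluorescence, 10-s 1-Hz baseline, 110-s post-stimulus read | Medium: Assay buffer with matched DMSO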
KCNQ1 inh: inhibitors of human KCNQ1 channel, primary screen, cell-based, thallium flux, high-throughput; Potassium voltage-gated channel subfamily KQT member 1 (Homo sapiens), P51787; CHO-K1 KCNQ1, FluxOR thallium flux fluorescence; hits give high values; B-score at 10 µM; hit rate 1.3% among 310,000; AID 2642, 2010;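 active = compounds whose thallium flux B-score, printed positive for inhibition, exceeds three library SD while starting fluorescence stays within three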;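 also: channel opened by potassium depolarization with thallium stimulus after 20 min compound exposure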
Kir21 block: inhibitors of mouse Kir2.1 inward-rectifier potassium channel; Inward rectifier potassium channel 2 (Mus musculus), P35561; HEK293-Kir2.1, FluxOR thallium flux fluorescence; hits give low values; B-score at 10 µM; hit rate 0.85% among 310,000; AID 1672, 2009;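 active = fluorescence ratio B-score at or below minus 3 SD of library scores, with starting-brightness B-score within 2 SD, cut at about -4.2 in these data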;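 also: channel flux triggered by added potassium and thallium sulfate stimulus; B-score of peak minus minimum fluorescence over baseline after thallium stimulus; more negative B-score means stronger Kir2.1 block with less thallium influx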
KCNK3 block: human KCNK3 channel inhibitors, primary screen, CHO cells, FluxOR thallium flux, B-score; AID 602410, 2012; B-score at 10 µM; hit rate 0.84% among 340,000; FluxOR fluorescence; hits give low values; Potassium channel subfamily K member 3 (Homo sapiens), O14649;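 active = B-score under library mean minus 4 SD, starting fluorescence ratio at most library mean plus 5 SD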;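 also: more negative B-score means stronger inhibition of thallium flux through KCNK3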
Target sequence (O14649 whole entry, looked up): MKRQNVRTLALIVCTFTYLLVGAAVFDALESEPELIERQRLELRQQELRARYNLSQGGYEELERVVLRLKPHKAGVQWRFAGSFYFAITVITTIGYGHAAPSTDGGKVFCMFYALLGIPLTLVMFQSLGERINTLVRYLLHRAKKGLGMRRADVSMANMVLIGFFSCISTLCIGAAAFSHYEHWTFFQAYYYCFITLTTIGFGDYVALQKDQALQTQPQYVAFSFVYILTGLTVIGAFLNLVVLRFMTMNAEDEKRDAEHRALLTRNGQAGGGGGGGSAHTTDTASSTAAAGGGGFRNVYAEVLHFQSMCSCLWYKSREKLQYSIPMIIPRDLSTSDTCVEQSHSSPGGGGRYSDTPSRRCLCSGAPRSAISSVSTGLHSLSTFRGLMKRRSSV
KCNK9 inh: KCNK9 potassium channel inhibitors, primary screen, HEK293 cells, thallium flux; Potassium channel subfamily K member 9 (Homo sapiens), Q9NPC2; FluxOR thallium flux fluorescence; hits give low values; B-score at 10 µM; hit rate 1.2% among 310,000; AID 488922, 2010;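 active = ratio B-score over 3 SD below the library mean, with starting fluorescence within 5 SD of its mean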;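 also: negative B-score means less thallium flux so channel inhibition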
KCNK3 confirm: retest of human KCNK3 channel inhibitors, confirmation, CHO cells, FluxOR thallium flux, triplicate; shares compounds with KCNK3 block; ratio percent of control, % at 10 µM; FluxOR fluorescence; 0% buffer, 100% carvedilol maximal block; hit rate 99% among 2,400;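 active = ratio percent of control, averaged over triplicates, above buffer control mean plus 5 SD, cut at about 64% in these data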;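 also: ratio is the fluorescence rise from min to max over baseline after thallium stimulus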
KCNK3 noninduced: thallium flux inhibition in non-induced cells, primary screen, counter-screen for KCNK3 inhibitor project, cell-based, non-induced KCNK3 line, FluxOR thallium, triplicate | shares compounds with KCNK3 block | hit rate 40% among 2,400 | non-induced KCNK3 parental cells; hits give low values | thallium flux ratio (lower = more inhibition) at 10 µM | AID 651747, 2012;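 active = thallium flux ratio, averaged over three wells, more than 5 SD below the buffer control mean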;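 also: host cells are CHO cells without KCNK3 induction; ratio is peak minus trough fluorescence over baseline then normalized to buffer controls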
Starred values were filed as active, the others as inactive; i = inactive; nt = not tested or not shown. Compounds with a hit are over-represented: about 3.7% of the library has one in this group of screens.

SMILES | hERG rescue | KCNQ1 act | KCNQ1 inh | Kir21 block | KCNK3 block | KCNK9 inh | KCNK3 confirm | KCNK3 noninduced
CC(C)n1cc(/C=C(\C#N)S(=O)(=O)c2ccccc2)c2ccccc21 | -11 | i | i | -0.63 | i | i | nt | nt
COc1cccc(NC(=O)CN(C)C(=O)c2cc(-c3ccc(F)cc3)nc3ccccc23)c1 | -25 | i | i | 0.93 | -9.3* | i | 133* | 0.11*
CC(Oc1cccc(Cl)c1)C(=O)Nc1ccccc1N1CCCC1 (stereo not given) | -18 | i | i | -1.3 | -8.8* | i | 124* | i
C[C@H](CO)N1C[C@H](C)[C@@H](CN(C)CC2CCCCC2)Oc2ccc(NC(=O)Cn3cnnn3)cc2C1=O | nt | nt | nt | nt | i | nt | nt | nt
CCOc1ccc(NC(=S)N(CCc2c(C)[nH]c3ccc(C)cc23)Cc2cccnc2)cc1 | -8 | i | i | 0.1 | -9.9* | i | 92* | 0.14*
COc1cc(C)ccc1OCCOc1cc(C)ccc1Cl | -10 | i | i | 2.5 | -8.7* | i | 88* | i
O=C(c1ccco1)N1CCC(c2nc3c(nnn3Cc3c(Cl)cccc3Cl)c(=O)[nH]2)CC1 | -5 | i | i | 1.5 | i | i | nt | nt
CSc1ccccc1C(=O)Nc1ccc(C)c(C)c1 | -5 | i | i | 1.5 | -8.9* | i | 87* | i
O=C(Nc1ccc(Cl)cc1)Nc1nnc(-c2ccncc2)s1 | -11 | i | i | -0.41 | i | i | nt | nt
CC(C)[C@H](NC(=O)[C@@H]1Cc2ccccc2CN1C(=O)OC(C)(C)C)C(=O)NCC1CCCO1 (stereo not given in full) | -7 | i | i | -2.7 | i | i | nt | nt
COc1ccc(CN(CCNC(=O)CCCCC(=O)NCCN(Cc2ccc(OC)cc2)C(C)C)C(C)C)cc1 | -13 | i | i | 0.54 | i | i | nt | nt
Cc1ccc(S(=O)(=O)Nc2ccc(N(C)S(=O)(=O)c3ccc(C)cc3)cc2)cc1 | -9 | i | i | -1.8 | i | -7* | 86* | i
c1ccc(-c2nc(-n3nc4ccccc4n3)nc3ccccc23)cc1 | -14 | i | i | 1.3 | -14* | -7.9* | 88* | 0.15*
CCN1CCN(C(=O)c2cc3nc(-c4ccccc4)cc(C(F)(F)F)n3n2)CC1 | -6 | i | i | 0.37 | -8.7* | i | 0 | i
COc1ccc(NC(=O)c2oc3ccccc3c2NC(=O)C(C)(C)C)cc1 | -9 | i | i | -1.6 | i | i | nt | nt
COc1ccc(CC2(CO)CCN(C/C=C/c3ccccc3OC)CC2)cc1 | -14 | i | i | -0.02 | i | i | nt | nt
CN1CCN(CCCNC(=O)c2ccc(/C=C3\Oc4ccccc4N(Cc4ccccc4F)C3=O)cc2)CC1 | -20 | i | i | 0.04 | i | i | nt | nt
Cc1cc(C)cc(OCC(=O)Nc2ccncc2)c1 | 0 | i | i | 0.7 | i | i | nt | nt
CCN(CC)S(=O)(=O)c1ccc(C)c(NC(=S)N2CCN(C/C=C/c3ccccc3)CC2)c1 | -17 | i | i | -0.3 | -11* | i | 101* | i
O=c1cc(O)sc2ccccc12 | -6 | i | i | -1.2 | i | i | nt | nt
O=C(Nc1ccccc1N1CCOCC1)c1cccc(Oc2ccccc2)c1 | -7 | i | i | 0.02 | -9.6* | i | 96* | i
Cc1ccc(OC(=O)c2cccc(S(=O)(=O)N(C)C)c2)c(-n2nc3ccccc3n2)c1 | -6 | i | i | 1.2 | i | -7.1* | 118* | i
